In ChEMBL document CHEMBL5674883, “The Heterochromatin Landscape in Migrating Cells and the Importance of H3K27me3 for Associated Transcriptome Alterations” (Cells, 2018):

Assays:
Format in all cases: cell-based
[1] = biological target: Histone-lysine N-methyltransferase EZH2 (Mus musculus) (UniProt Q61188); test: Inhibition of EZH2 in mouse B16-F1 migrating cells assessed as fold change in H3K27me3-buffered regulated Rnf145-mRNA expression at 3 uM measured by […] analysis relative to control cells
Sequence of Histone-lysine N-methyltransferase EZH2 (Mus musculus) (Q61188 whole entry): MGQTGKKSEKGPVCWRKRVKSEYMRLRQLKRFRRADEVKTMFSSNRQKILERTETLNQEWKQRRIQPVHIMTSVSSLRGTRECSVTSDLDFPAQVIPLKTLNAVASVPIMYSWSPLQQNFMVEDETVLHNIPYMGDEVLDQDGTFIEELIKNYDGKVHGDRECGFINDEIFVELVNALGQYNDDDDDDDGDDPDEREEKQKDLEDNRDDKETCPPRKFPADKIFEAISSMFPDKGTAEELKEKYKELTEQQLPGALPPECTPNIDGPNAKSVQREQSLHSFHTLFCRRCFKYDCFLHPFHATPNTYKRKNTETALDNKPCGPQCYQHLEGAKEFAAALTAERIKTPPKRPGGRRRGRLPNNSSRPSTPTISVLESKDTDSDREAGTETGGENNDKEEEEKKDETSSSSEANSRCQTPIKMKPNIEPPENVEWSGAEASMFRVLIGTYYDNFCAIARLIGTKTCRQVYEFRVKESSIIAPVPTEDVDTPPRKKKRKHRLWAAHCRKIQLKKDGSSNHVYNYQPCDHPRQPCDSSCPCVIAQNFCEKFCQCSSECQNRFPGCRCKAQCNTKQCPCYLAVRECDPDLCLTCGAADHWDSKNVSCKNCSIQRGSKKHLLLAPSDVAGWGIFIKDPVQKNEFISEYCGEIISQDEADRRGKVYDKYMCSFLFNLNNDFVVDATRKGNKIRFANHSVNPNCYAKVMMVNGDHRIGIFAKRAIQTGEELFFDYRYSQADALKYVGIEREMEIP
How it was run: (§1)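 Confluent B16-F1 cells on fibronectin-coated plates were scratched at multiple sites, washed once with DMEM and left to migrate 3 h in growth medium (37 °C, 7% CO2); unscratched cells served as control. GSK343 (3 µM) was added 3 h before lysis. Poly A mRNA was sequenced (RNA-seq), with 5 replicates for untreated and 3 for treated cells. Differential expression was called by linear model with batch correction, at FDR <0.05 and fold change ≥1.3.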

[2] = biological target: Histone-lysine N-methyltransferase EZH2 (Mus musculus) (UniProt Q61188); test: Inhibition of EZH2 in mouse B16-F1 migrating cells assessed as fold change in H3K27me3-buffered regulated Ndufv3-mRNA expression at 3 uM measured by […] analysis relative to control cells
How it was run: (§2)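 Confluent B16-F1 cells on fibronectin-coated plates, cultured at 37 °C and 7% CO2, were scratched at multiple sites to induce migration. They were then held 3 h in growth medium containing 3 µM GSK343, with the inhibitor added 3 h before lysis. Unscratched cells served as controls. Poly A mRNA was analysed by RNA-seq (n=3 GSK343, n=5 controls). Linear models removed batch effects, and buffered genes were those altered only under GSK343 (FDR <0.05, fold change >1.3).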

[3] = biological target: Histone-lysine N-methyltransferase EZH2 (Mus musculus) (UniProt Q61188); test: Inhibition of EZH2 in mouse B16-F1 migrating cells assessed as fold change in H3K27me3-independent regulated Maff-mRNA expression at 3 uM measured by […] analysis relative to control cells; how it was run: as §1
[4] = biological target: Histone-lysine N-methyltransferase EZH2 (Mus musculus) (UniProt Q61188); test: Inhibition of EZH2 in mouse B16-F1 migrating cells assessed as fold change in H3K27me3-dependent regulated Pxdc1-mRNA expression at 3 uM measured by […] analysis relative to control cells; how it was run: as §1
[5] = biological target: Histone-lysine N-methyltransferase EZH2 (Mus musculus) (UniProt Q61188); test: Inhibition of EZH2 in mouse B16-F1 migrating cells assessed as fold change in H3K27me3-buffered regulated Hs3st1-mRNA expression at 3 uM measured by […] analysis relative to control cells; how it was run: as §2
[6] = biological target: Histone-lysine N-methyltransferase EZH2 (Mus musculus) (UniProt Q61188); test: Inhibition of EZH2 in mouse B16-F1 migrating cells assessed as fold change in H3K27me3-independent regulated Nr4a3-mRNA expression at 3 uM measured by ChIP-seq analysis relative to control cells; how it was run: as §1
[7] = biological target: Histone-lysine N-methyltransferase EZH2 (Mus musculus) (UniProt Q61188); test: Inhibition of EZH2 in mouse B16-F1 migrating cells assessed as fold change in H3K27me3-independent regulated Cep152-mRNA expression at 3 uM measured by ChIP-seq analysis relative to control cells; how it was run: as §1
[8] = biological target: Histone-lysine N-methyltransferase EZH2 (Mus musculus) (UniProt Q61188); test: Inhibition of EZH2 in mouse B16-F1 migrating cells assessed as fold change in H3K27me3-buffered regulated Sltm-mRNA expression at 3 uM measured by ChIP-seq analysis relative to control cells; how it was run: as §1
[9] = biological target: Histone-lysine N-methyltransferase EZH2 (Mus musculus) (UniProt Q61188); test: Inhibition of EZH2 in mouse B16-F1 migrating cells assessed as fold change in H3K27me3-dependent regulated Cxxc5-mRNA expression at 3 uM measured by […] analysis relative to control cells; how it was run: as §1
[10] = biological target: Histone-lysine N-methyltransferase EZH2 (Mus musculus) (UniProt Q61188); test: Inhibition of EZH2 in mouse B16-F1 migrating cells assessed as fold change in H3K27me3-buffered regulated Mef2d-mRNA expression at 3 uM measured by […] analysis relative to control cells; how it was run: as §2
[11] = biological target: Histone-lysine N-methyltransferase EZH2 (Mus musculus) (UniProt Q61188); test: Inhibition of EZH2 in mouse B16-F1 migrating cells assessed as fold change in H3K27me3-buffered regulated Slc26a2-mRNA expression at 3 uM measured by […] analysis relative to control cells; how it was run: as §1
[12] = biological target: Histone-lysine N-methyltransferase EZH2 (Mus musculus) (UniProt Q61188); test: Inhibition of EZH2 in mouse B16-F1 migrating cells assessed as fold change in H3K27me3-independent regulated Fosl2-mRNA expression at 3 uM measured by […] analysis relative to control cells; how it was run: as §1
[13] = biological target: Histone-lysine N-methyltransferase EZH2 (Mus musculus) (UniProt Q61188); test: Inhibition of EZH2 in mouse B16-F1 migrating cells assessed as fold change in H3K27me3-buffered regulated Gulp1-mRNA expression at 3 uM measured by […] analysis relative to control cells; how it was run: as §2
[14] = biological target: Histone-lysine N-methyltransferase EZH2 (Mus musculus) (UniProt Q61188); test: Inhibition of EZH2 in mouse B16-F1 migrating cells assessed as fold change in H3K27me3-independent regulated Csrnp1-mRNA expression at 3 uM measured by […] analysis relative to control cells; how it was run: as §1
[15] = biological target: Histone-lysine N-methyltransferase EZH2 (Mus musculus) (UniProt Q61188); test: Inhibition of EZH2 in mouse B16-F1 migrating cells assessed as fold change in H3K27me3-buffered regulated Vegfc-mRNA expression at 3 uM measured by […] analysis relative to control cells; how it was run: as §1
[16] = biological target: T1, RNA polymerase II (Mus musculus) (UniProt P08775+Q8CFI7+P97760+A0A3Q4L2S8+Q80UW8+P61219+P62488+Q923G2+P60898+O08740+Q63871+P62876); test: Inhibition of RNA polymerase II in mouse B16-F1 migrating cells assessed as fold change in Mtch1-RNA stability at 0.1 mM measured by ChIP-seq analysis relative to control cells
[17] = biological target: T1, RNA polymerase II (Mus musculus); test: Inhibition of RNA polymerase II in mouse B16-F1 migrating cells assessed as fold change in Acbd6-RNA stability at 0.1 mM measured by […] analysis relative to control cells
[18] = biological target: T1, RNA polymerase II (Mus musculus); test: Inhibition of RNA polymerase II in mouse B16-F1 migrating cells assessed as fold change in Med25-RNA stability at 0.1 mM measured by ChIP-seq analysis relative to control cells
[19] = biological target: T1, RNA polymerase II (Mus musculus); test: Inhibition of RNA polymerase II in mouse B16-F1 migrating cells assessed as fold change in Vegfa-RNA stability at 0.1 mM measured by […] analysis relative to control cells
[20] = biological target: T1, RNA polymerase II (Mus musculus); test: Inhibition of RNA polymerase II in mouse B16-F1 migrating cells assessed as fold change in Ptbp2-RNA stability at 0.1 mM measured by […] analysis relative to control cells
[21] = biological target: T1, RNA polymerase II (Mus musculus); test: Inhibition of RNA polymerase II in mouse B16-F1 migrating cells assessed as fold change in Nelfe-RNA stability at 0.1 mM measured by ChIP-seq analysis relative to control cells
[22] = biological target: T1, RNA polymerase II (Mus musculus); test: Inhibition of RNA polymerase II in mouse B16-F1 migrating cells assessed as fold change in Crbn-RNA stability at 0.1 mM measured by ChIP-seq analysis relative to control cells
[23] = biological target: T1, RNA polymerase II (Mus musculus); test: Inhibition of RNA polymerase II in mouse B16-F1 migrating cells assessed as fold change in Cd2ap-RNA stability at 0.1 mM measured by […] analysis relative to control cells
How it was run: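 Mouse B16-F1 melanoma cells grown to confluence on fibronectin in DMEM/10% FCS at 37 °C, 7% CO2. Migration induced by multiple scratches and 3 h incubation; unscratched controls. DRB 0.1 mM added 3 h before lysis. RNA from poly A-selected mRNA was sequenced (RNA-seq, three replicates per DRB group). Fold change computed for DRB-treated migrating vs DRB-treated control cells; cutoffs fold change >1.3, FDR <0.05.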

[24] = biological target: T1, RNA polymerase II (Mus musculus); test: Inhibition of RNA polymerase II in mouse B16-F1 migrating cells assessed as fold change in Alkbh8-RNA stability at 0.1 mM measured by […] analysis relative to control cells

CCCc1cc(C)[nH]c(=O)c1CNC(=O)c1cc(-c2ccnc(N3CCN(C)CC3)c2)cc2c1cnn2C(C)C
log2FC [1]: -0.49 | log2FC [2]: 0.38 | log2FC [3]: 0.76 | log2FC [4]: -0.09 | log2FC [5]: 0.78 | log2FC [6]: 0.74 | log2FC [7]: -0.48 | log2FC [8]: -0.45 | log2FC [9]: 0.23 | log2FC [10]: 0.41 | log2FC [11]: 0.38 | log2FC [12]: 0.7 | log2FC [13]: -0.44 | log2FC [14]: 0.64 | log2FC [15]: -0.44

OC[C@H]1O[C@@H](n2cnc3cc(Cl)c(Cl)cc32)[C@H](O)[C@@H]1O
log2FC [16]: 0.46 | log2FC [17]: 0.43 | log2FC [18]: 0.42 | log2FC [19]: 0.67 | log2FC [20]: -0.56 | log2FC [21]: 0.39 | log2FC [22]: -0.45 | log2FC [23]: -0.57 | log2FC [24]: -0.55
